Assay results from ChEMBL document CHEMBL5107994, “Biphenyl scaffold for the design of NMDA-receptor negative modulators: molecular modeling, synthesis, and biological activity” (RSC Med Chem, 2022).
Activity calls are given as the source filed them. The rule behind the calls is not given here.

Columns and labels:
Glutamate NMDA receptor [1] = experiment: Displacement of 3[H]ifenprodil from NMDA receptor in Wistar rat brain membrane incubated for 2 hrs by scintillation counting method; assay type: cell membranes
Method in brief: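 Rat hippocampal membranes prepared in HEPES/Tris pH 7.6 buffers with repeated EDTA washes, stored in liquid nitrogen. Incubated with [3H]-ifenprodil (40 nM working-solution aliquot) for 2 h at room temperature. Nonspecific binding measured with 10 μM unlabeled ifenprodil. Test compounds over 10^-8 to 10^-3 M. Filtration on polyethyleneimine-soaked GF/B filters, then scintillation counting. Each concentration run in triplicate and averaged.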

Glutamate NMDA receptor [2] = experiment: Negative allosteric modulator activity at NMDA receptor in Wistar rat hippocampal CA1 neuronal membrane assessed as inhibition of NMDA and glycine induced current response by whole-cell patch clamp technique; assay type: cell membranes; conditions: hippocampal ca1 neurone
Method in brief: (§1)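 Acutely vibrodissociated CA1 pyramidal neurons from 13–18-day male Wistar rats, whole-cell recorded at –80 mV at room temperature. 100 μM NMDA + 10 μM glycine activated the receptors. Steady-state current block was measured across concentrations and fitted with the Hill equation for the concentration-inhibition relationship. At least four experiments, mean ± SD.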

[3] = target: T1, Glutamate NMDA receptor (Rattus norvegicus) (UniProt P35439+Q00959+Q00960+Q00961+Q62645+Q8VHN2+Q9R1M7); experiment: Negative allosteric modulator activity at NMDA receptor in Wistar rat hippocampal CA1 neuronal membrane assessed as inhibition of NMDA and glycine induced current response by measuring maximum efficacy by whole-cell patch clamp technique; assay type: cell membranes; conditions: Hippocampal CA1 neurone, filed as negative allosteric modulator; method in brief: as §1
[4] = target: T1, Glutamate NMDA receptor (Rattus norvegicus); experiment: Negative allosteric modulator activity at NMDA receptor in Wistar rat hippocampal CA1 neuronal membrane assessed as inhibition of NMDA and glycine induced current response at 30 uM by whole-cell patch clamp technique; assay type: cell membranes; conditions: Hippocampal CA1 neurone
Method in brief: (§2)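 Male Wistar rats, 13–18 d old. CA1 pyramidal neurons isolated from hippocampal slices by vibrodissociation. Whole-cell patch clamp at room temperature, holding potential –80 mV, with 70–80% series-resistance compensation. Currents evoked by 100 μM NMDA plus 10 μM glycine. Percent block of the steady-state current measured at each compound concentration. Means ± SD from at least four experiments.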

[5] = target: T1, Glutamate NMDA receptor (Rattus norvegicus); experiment: Negative allosteric modulator activity at NMDA receptor in Wistar rat hippocampal CA1 neuronal membrane assessed as inhibition of NMDA and glycine induced current response at 0.3 uM by whole-cell patch clamp technique; assay type: cell membranes; conditions: Hippocampal CA1 neurone, filed as negative allosteric modulator; method in brief: as §2
[6] = target: T1, Glutamate NMDA receptor (Rattus norvegicus); experiment: Negative allosteric modulator activity at NMDA receptor in Wistar rat hippocampal CA1 neuronal membrane assessed as inhibition of NMDA and glycine induced current response at 3 uM by whole-cell patch clamp technique; assay type: cell membranes; conditions: Hippocampal CA1 neurone, filed as negative allosteric modulator; method in brief: as §2
[7] = target: T1, Glutamate NMDA receptor (Rattus norvegicus); experiment: Negative allosteric modulator activity at NMDA receptor in Wistar rat hippocampal CA1 neuronal membrane assessed as inhibition of NMDA and glycine induced current response at 0.03 uM by whole-cell patch clamp technique; assay type: cell membranes; conditions: Hippocampal CA1 neurone; method in brief: as §2
Mus musculus = experiment: Antidepressant activity in ICR (CD-1) mouse assessed as decrease in immobility time at 160 mg/kg, po and measured after 1 hr by forced swim test; assay type: functional, organism-based
Method in brief: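 Adult male ICR (CD-1) mice, 20–25 g, n=10 per group, dosed orally 1 h before a one-day forced swim test. Solutions were prepared on the day. Each mouse swam 5 min in a cylinder with at least 20 cm of water at 24–26°C, with fresh water per animal, and was videotaped. Total immobility (passive floating) was compared with an […] saline/5% DMSO group by Mann-Whitney U-test.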

SMILES	IC50 (Glutamate NMDA receptor [1])	IC50 (Glutamate NMDA receptor [2])	Emax [3]	other results
CS(=O)(=O)Nc1cccc(NCC(O)c2ccc(-c3ccc(Br)cc3)cc2)c1 (configuration not stated)	1 µM	0.05 µM	78%	–
CCNc1cccc(NCC(O)c2ccc(-c3ccccc3)cc2)c1 (configuration not stated)	> 100 µM	> 30 µM	–	inhibition [4]: 10%
CS(=O)(=O)Nc1cccc(NCC(O)c2ccc(-c3ccccc3)cc2)c1 (configuration not stated)	5.4 µM	0.1 µM	83%	inhibition [5]: 61%; inhibition [6]: 76%; inhibition [7]: 25%
OC(COc1ccccc1)c1ccc(-c2ccccc2)cc1 (configuration not stated)	> 100 µM	> 30 µM	–	inhibition [4]: 37%
Oc1ccc(OCC(O)c2ccc(-c3ccccc3)cc2)cc1 (configuration not stated)	> 100 µM	> 30 µM	–	inhibition [4]: 36%
Oc1cccc(OCC(O)c2ccc(-c3ccccc3)cc2)c1 (configuration not stated)	30 µM	5 µM	62%	–
C[C@H]([C@@H](O)c1ccc(O)cc1)N1CCC(Cc2ccccc2)CC1	–	–	62%	–
NC(COc1cccc(O)c1)c1ccc(-c2ccccc2)cc1 (configuration not stated)	41 µM	5 µM	65%	–
OC(CNc1ccccc1)c1ccc(-c2ccccc2)cc1 (configuration not stated)	> 100 µM	> 30 µM	–	inhibition ([4]; filed as negative allosteric modulator): 42%
Oc1cccc(NCC(O)c2ccc(-c3ccccc3)cc2)c1 (configuration not stated)	4.2 µM	0.45 µM	72%	–
CNCCC(Oc1ccc(C(F)(F)F)cc1)c1ccccc1 (configuration not stated)	–	–	–	Activity (Mus musculus): Active
